Assay results taken from ChEMBL document CHEMBL1921692 (J Med Chem, 2011).

system: not listed separately; experiment: Dissociation constant, pKa of the compound; type: physicochemical

pKa	SMILES
6.45	CCC[C@@H]1NCCOc2ccccc2CCCNC(=O)[C@@H](Cc2ccccc2)NC(=O)[C@@H](C)N(C)C1=O

target: T1, Growth hormone secretagogue receptor type 1 (Homo sapiens, UniProt Q92847); experiment: Agonist activity at human GRLN receptor expressed in HEK293 cells assessed as calcium binding by Ca2+ bioluminescence aequorin assay; type: functional, cell-based
T1 sequence (Q92847 whole entry): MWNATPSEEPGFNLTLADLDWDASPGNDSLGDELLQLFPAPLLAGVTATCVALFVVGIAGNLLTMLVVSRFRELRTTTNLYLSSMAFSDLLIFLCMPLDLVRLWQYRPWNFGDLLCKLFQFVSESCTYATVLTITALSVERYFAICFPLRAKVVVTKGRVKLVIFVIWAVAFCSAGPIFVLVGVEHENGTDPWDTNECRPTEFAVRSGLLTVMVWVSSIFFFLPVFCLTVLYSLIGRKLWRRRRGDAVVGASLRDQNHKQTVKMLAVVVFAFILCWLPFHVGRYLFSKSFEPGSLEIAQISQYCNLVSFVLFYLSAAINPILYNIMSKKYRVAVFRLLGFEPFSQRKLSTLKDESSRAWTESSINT
Method in brief: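 HEK-293 cells expressing human GRLN. Ca2+ bioluminescence read out by aequorin. Duplicate samples, maximum tolerated interassay variability ±10%. Full agonism defined as maximal response >70% of that of octanoylated human ghrelin.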

SMILES	EC50
Cc1ccc(C[C@H]2NC(=O)[C@@H](C)N(C)C(=O)[C@H](C3CC3)NCCOc3ccccc3CCCNC2=O)cc1	8.2 nM
CC[C@H](C)[C@@H]1NCCCc2ccccc2CCCCNC(=O)[C@@H](Cc2ccccc2)NC(=O)[C@@H](C)N(C)C1=O	360 nM
CCC[C@@H]1NCCOc2ccccc2CCCNC(=O)[C@@H](Cc2ccccc2)NC(=O)[C@@H](C)N(C)C1=O	40 nM
CCC[C@@H]1NCCOc2ccccc2CCCNC(=O)[C@@H](Cc2ccc(O)cc2)NC(=O)CN(C)C1=O	39 nM
CC[C@H](C)[C@@H]1NCCOc2ccccc2CCNC(=O)[C@@H](Cc2ccccc2)NC(=O)[C@@H](C)N(C)C1=O	530 nM

Other lines, results leading:

EC50	SMILES
310 nM	CC[C@H](C)[C@@H]1NCCCC/C=C/CCNC(=O)[C@@H](Cc2ccccc2)NC(=O)[C@@H](C)N(C)C1=O (mixture of isomers)
26 nM	C[C@@H]1C(=O)N[C@H](Cc2ccc(F)cc2)C(=O)NCCCc2ccccc2O[C@@H](C)CN[C@@H](C2CC2)C(=O)N1C
760 nM	CC1COc2ccccc2CCCNC(=O)[C@@H](Cc2ccc(F)cc2)NC(=O)[C@@H](C)N(C)C(=O)[C@H](C2CC2)N1 (mixture of isomers)
11 nM	C[C@@H]1C(=O)N[C@H](Cc2ccc(C(F)(F)F)cc2)C(=O)NCCCc2ccccc2OCCN[C@@H](C2CC2)C(=O)N1C

target: T1, Growth hormone secretagogue receptor type 1; experiment: Displacement of [125I-His9]-ghrelin from human GRLN receptor by radioligand binding assay
Method in brief: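 Competitive binding on isolated membranes expressing GRLN, with 125I-His-9 octanoylated ghrelin as radioligand.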

SMILES	Ki
Cc1ccc(C[C@H]2NC(=O)[C@@H](C)N(C)C(=O)[C@H](C3CC3)NCCOc3ccccc3CCCNC2=O)cc1	5 nM
CC[C@H](C)[C@@H]1NCCCc2ccccc2CCCCNC(=O)[C@@H](Cc2ccccc2)NC(=O)[C@@H](C)N(C)C1=O	78 nM
CCC[C@@H]1NCCOc2ccccc2CCCNC(=O)[C@@H](Cc2ccccc2)NC(=O)[C@@H](C)N(C)C1=O	16 nM
CCC[C@@H]1NCCOc2ccccc2CCCNC(=O)[C@@H](Cc2ccc(O)cc2)NC(=O)CN(C)C1=O	120 nM
CC[C@H](C)[C@@H]1NCCOc2ccccc2CCNC(=O)[C@@H](Cc2ccccc2)NC(=O)[C@@H](C)N(C)C1=O	210 nM

More lines, in order of falling Ki, values ahead:

Ki	SMILES
160 nM	CC[C@H](C)[C@@H]1NCCCC/C=C/CCNC(=O)[C@@H](Cc2ccccc2)NC(=O)[C@@H](C)N(C)C1=O (mixture of isomers)
56 nM	C[C@@H]1C(=O)N[C@H](Cc2ccc(F)cc2)C(=O)NCCCc2ccccc2O[C@@H](C)CN[C@@H](C2CC2)C(=O)N1C
9 nM	CC1COc2ccccc2CCCNC(=O)[C@@H](Cc2ccc(F)cc2)NC(=O)[C@@H](C)N(C)C(=O)[C@H](C2CC2)N1 (mixture of isomers)
7 nM	C[C@@H]1C(=O)N[C@H](Cc2ccc(C(F)(F)F)cc2)C(=O)NCCCc2ccccc2OCCN[C@@H](C2CC2)C(=O)N1C
6.2 nM	C[C@@H]1C(=O)N[C@H](Cc2ccccc2F)C(=O)NCCCc2ccccc2OCCN[C@@H](C2CC2)C(=O)N1C
